Test results: ChEMBL document CHEMBL4811252, “Identification of novel 1,3-diaryl-1,2,4-triazole-capped histone deacetylase 6 inhibitors with potential anti-gastric cancer activity” (Eur J Med Chem, 2021)
pIC50, pKd: −log10 of the molar value. The source made the active and inactive calls. The calls are words filed in the database; no cut-off is given here.

Key:
[1] = biological target: Histone deacetylase 2 (Homo sapiens, UniProt Q92769); assay: Inhibition of HDAC2 (unknown origin)
[2] = biological target: T1, Histone deacetylase 8 (Homo sapiens, UniProt Q9BY41); assay: Inhibition of HDAC8 (unknown origin)
T1 sequence (Q9BY41 whole entry): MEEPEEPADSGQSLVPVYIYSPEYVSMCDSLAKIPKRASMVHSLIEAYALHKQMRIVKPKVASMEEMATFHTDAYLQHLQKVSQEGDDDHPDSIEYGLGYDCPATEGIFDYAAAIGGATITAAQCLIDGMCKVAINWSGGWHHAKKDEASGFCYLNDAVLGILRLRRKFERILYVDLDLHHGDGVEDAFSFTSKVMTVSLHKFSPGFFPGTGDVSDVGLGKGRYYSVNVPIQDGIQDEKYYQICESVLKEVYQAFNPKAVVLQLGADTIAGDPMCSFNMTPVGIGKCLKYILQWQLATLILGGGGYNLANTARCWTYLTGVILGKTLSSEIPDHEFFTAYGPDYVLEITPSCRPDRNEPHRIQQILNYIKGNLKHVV

[3] = biological target: T2, Protein deacetylase HDAC6 (Homo sapiens, UniProt Q9UBN7); assay: Binding affinity to recombinant human HDAC6 by BLI assay
T2 sequence (Q9UBN7 whole entry): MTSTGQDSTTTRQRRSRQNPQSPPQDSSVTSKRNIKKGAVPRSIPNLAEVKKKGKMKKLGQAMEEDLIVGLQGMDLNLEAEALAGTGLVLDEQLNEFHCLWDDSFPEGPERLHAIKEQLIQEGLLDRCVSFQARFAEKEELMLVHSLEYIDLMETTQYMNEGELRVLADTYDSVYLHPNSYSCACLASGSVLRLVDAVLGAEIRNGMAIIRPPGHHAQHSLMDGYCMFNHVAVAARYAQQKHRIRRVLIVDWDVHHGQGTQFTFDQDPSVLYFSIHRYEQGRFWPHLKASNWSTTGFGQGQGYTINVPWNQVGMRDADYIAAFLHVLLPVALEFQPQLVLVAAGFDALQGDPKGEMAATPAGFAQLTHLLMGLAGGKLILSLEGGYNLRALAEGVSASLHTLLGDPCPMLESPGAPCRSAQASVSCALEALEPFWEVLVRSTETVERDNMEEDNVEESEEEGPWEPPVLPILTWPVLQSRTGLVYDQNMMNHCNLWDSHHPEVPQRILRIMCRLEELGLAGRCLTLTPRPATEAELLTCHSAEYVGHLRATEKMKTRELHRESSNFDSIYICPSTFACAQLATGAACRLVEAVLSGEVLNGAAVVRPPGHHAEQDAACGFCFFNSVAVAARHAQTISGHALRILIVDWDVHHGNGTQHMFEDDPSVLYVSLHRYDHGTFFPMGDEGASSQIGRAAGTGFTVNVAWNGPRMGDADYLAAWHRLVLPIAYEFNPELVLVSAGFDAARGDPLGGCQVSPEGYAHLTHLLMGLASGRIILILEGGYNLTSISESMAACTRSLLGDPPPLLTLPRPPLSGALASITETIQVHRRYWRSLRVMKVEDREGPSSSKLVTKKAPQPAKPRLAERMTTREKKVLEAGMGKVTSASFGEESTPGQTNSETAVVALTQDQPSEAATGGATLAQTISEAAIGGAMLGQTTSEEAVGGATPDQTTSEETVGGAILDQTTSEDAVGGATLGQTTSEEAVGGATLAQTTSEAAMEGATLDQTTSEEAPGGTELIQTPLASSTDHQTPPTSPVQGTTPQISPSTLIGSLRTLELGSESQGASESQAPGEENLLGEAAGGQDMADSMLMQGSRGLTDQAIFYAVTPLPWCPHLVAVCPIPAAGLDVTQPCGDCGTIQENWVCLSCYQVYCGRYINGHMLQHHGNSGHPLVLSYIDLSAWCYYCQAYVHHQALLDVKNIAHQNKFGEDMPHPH

[4] = biological target: T3, Protein deacetylase HDAC6 (Homo sapiens) (UniProt Q9UBN7); assay: Binding affinity to HDAC6 in human MGC803 cells assessed as increase in thermal stability at 4 uM after 6 hrs by CETSA; type: cell-based; conditions: MGC-803
T3 sequence (whole entry): T2 sequence (Q9UBN7 whole entry)
Outline: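 MGC803 grown 24 h in 6-well plates, then exposed to DMSO or 4 µM compound for 6 h. Cells resuspended in ice-cold PBS and split into 6 tubes. Lysed by repeated freeze-thaw, heated 3 min across a 44 to 54 °C gradient. Soluble HDAC6 in the supernatant read by Western blot.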

[5] = biological target: T3, Protein deacetylase HDAC6 (Homo sapiens); assay: Inhibition of HDAC6 in human MGC803 cells assessed as accumulation of acetylated alpha-tubulin level after 48 hrs by Western blotting analysis; type: cell-based; conditions: MGC-803, dose 2-8 µM
Outline: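 MGC803 cells treated for 48 h, then lysed (0.1% SDS, 150 mM NaCl, 25 mM Tris-HCl, 1% deoxycholate, 1% NP-40, 1% PMSF). Protein quantified by BCA and resolved on 8–10% SDS-PAGE onto PVDF. Blocked in 5% milk, primary antibodies overnight at 4 °C, HRP secondary, ECL. GAPDH, total α-tubulin and H3 as references. Mean ± SD of three experiments.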

[6] = system: MGC-803; assay: Induction of apoptosis in human MGC803 cells assessed as late apoptotic cells at 4 uM measured after 48 hrs by Annexin-V FITC/PI staining based flow cytometry (reference value: 2.74%); type: functional
[7] = system: MGC-803; assay: Induction of apoptosis in human MGC803 cells assessed as viable cells at 8 uM measured after 48 hrs by Annexin-V FITC/PI staining based flow cytometry (reference value: 92.33%); type: functional; conditions: read-out: Activity
[8] = Acute toxicity in C57BL/6 mouse assessed as mortality at 2 g/kg, po administered via gavage measured up to 14 days; type: organism-based; conditions: in vivo, 2000 mg/kg, 336 h, time <=14 day
Outline: (§1)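 Mice aged 8-10 weeks, 20 females and 20 males, split into two groups: vehicle control (0.5% CMC-Na) or a single oral gavage dose of 2000 mg/kg. Animals were fed and observed normally for 14 days, recording body weight, mortality and behaviour. Heart, liver, spleen, lung and kidney sections were then fixed, embedded and H&E stained.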

[9] = Acute toxicity in C57BL/6 mouse assessed as change in body weight at 2 g/kg, po administered via gavage measured up to 14 days; type: organism-based; conditions: in vivo, 2000 mg/kg, 336 h, time <=14 day; outline: as §1
[10] = Acute toxicity in C57BL/6 mouse assessed as behavioral abnormalities at 2 g/kg, po administered via gavage measured up to 14 days; type: organism-based; conditions: in vivo, 2000 mg/kg, 336 h, time <=14 day; outline: as §1
[11] = Acute toxicity in C57BL/6 mouse assessed as heart tissue damage at 2 g/kg, po administered via gavage measured up to 14 days by HE staining based assay; type: organism-based; conditions: in vivo, 2000 mg/kg, 336 h, time <=14 day; outline: as §1
[12] = Acute toxicity in C57BL/6 mouse assessed as liver tissue damage at 2 g/kg, po administered via gavage measured up to 14 days by HE staining based assay; type: organism-based; conditions: in vivo, 2000 mg/kg, 336 h, time <=14 day; outline: as §1
[13] = Acute toxicity in C57BL/6 mouse assessed as spleen tissue damage at 2 g/kg, po administered via gavage measured up to 14 days by HE staining based assay; type: organism-based; conditions: in vivo, 2000 mg/kg, 336 h, time <=14 day; outline: as §1
[14] = Acute toxicity in C57BL/6 mouse assessed as lung tissue damage at 2 g/kg, po administered via gavage measured up to 14 days by HE staining based assay; type: organism-based; conditions: in vivo, 2000 mg/kg, 336 h, time <=14 day; outline: as §1
[15] = biological target: Histone deacetylase 1 (Homo sapiens, UniProt Q13547); conditions: dose 100.0 nM, time 40.0 min
Chain of Histone deacetylase 1 (Q13547 whole entry): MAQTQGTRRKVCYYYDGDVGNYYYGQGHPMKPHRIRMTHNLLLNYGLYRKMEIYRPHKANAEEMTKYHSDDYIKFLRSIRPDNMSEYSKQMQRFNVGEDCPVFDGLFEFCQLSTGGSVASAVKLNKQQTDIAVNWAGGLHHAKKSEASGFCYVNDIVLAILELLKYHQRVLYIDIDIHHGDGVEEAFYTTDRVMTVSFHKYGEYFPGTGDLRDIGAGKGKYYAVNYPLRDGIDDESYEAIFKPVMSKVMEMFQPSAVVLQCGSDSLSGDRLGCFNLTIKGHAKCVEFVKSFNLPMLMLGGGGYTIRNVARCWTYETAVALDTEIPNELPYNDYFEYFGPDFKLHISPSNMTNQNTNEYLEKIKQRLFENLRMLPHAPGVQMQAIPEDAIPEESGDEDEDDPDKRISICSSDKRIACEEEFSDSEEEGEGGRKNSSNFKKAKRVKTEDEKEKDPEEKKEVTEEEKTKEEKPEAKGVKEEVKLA

Chain of Histone deacetylase 2 (Q92769 whole entry): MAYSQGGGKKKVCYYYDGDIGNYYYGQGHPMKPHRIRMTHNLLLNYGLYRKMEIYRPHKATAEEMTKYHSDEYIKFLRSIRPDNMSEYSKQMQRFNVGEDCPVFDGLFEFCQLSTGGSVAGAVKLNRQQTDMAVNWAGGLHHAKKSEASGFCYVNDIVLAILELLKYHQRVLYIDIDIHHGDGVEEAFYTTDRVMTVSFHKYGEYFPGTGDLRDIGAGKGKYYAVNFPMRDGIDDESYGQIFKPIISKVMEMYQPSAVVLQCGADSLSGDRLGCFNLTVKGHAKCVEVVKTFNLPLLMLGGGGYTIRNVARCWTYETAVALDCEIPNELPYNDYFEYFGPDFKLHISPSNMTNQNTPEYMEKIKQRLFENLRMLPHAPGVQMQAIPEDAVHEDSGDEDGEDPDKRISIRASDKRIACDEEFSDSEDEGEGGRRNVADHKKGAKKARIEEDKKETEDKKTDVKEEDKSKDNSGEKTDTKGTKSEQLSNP

Question: With `Cc1ccc(-c2nc(CNc3ccc(C(=O)NO)cc3)n(-c3ccccc3)n2)s1` as the molecule, how does the pIC50 [1] read?
Answer: 6.65

Question: What about the pIC50 [2] of the same molecule?
Answer: 6.46

Question: And the pKd [3]?
Answer: 8.15

Question: And the Activity [4]?
Answer: Active

Question: What about the inhibition [5] of the same molecule?
Answer: Dose-Dependent Effect

Question: And the Activity [6]?
Answer: 15.5%

Question: And the viability at 8 µM [7]?
Answer: 43.6%

Question: What about the Activity [8] of the same molecule?
Answer: Non-Toxic

Question: And the Activity [9]?
Answer: Non-Toxic

Question: And the Activity [10]?
Answer: Non-Toxic

Question: What about the Activity [11] of the same molecule?
Answer: Non-Toxic

Question: What about the Activity [12] of the same molecule?
Answer: Non-Toxic

Question: What about the Activity [13] of the same molecule?
Answer: Non-Toxic

Question: And the Activity [14]?
Answer: Non-Toxic

Question: What about the inhibition [15] of the same molecule?
Answer: 30.1%
